Where a chain is given by its changes, count along the chain named. Read-outs that look alike come from different tables or passages of the source.
Key:
[1] = system: Ppara-null hippocampal neurons; test: Dendritic spine density; type: cell-based, mouse; details: Ppara-null neurons transduced with lenti-FL-Ppara or lenti-Y464D-Ppara
How it was run: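 Ppara-null hippocampal neurons were taken from E18 fetuses and treated with 10 μM AraC to remove glia. They were differentiated 9–10 days, then transduced 48 h with lentivirions carrying GFP (vector), FL-Ppara or Y464D-Ppara. Neurons then received vehicle (DMSO) or test compound for 24 h. They were stained with Dylight-554-phalloidin, and spine density was scored by fluorescence microscopy.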

primary mouse astrocytes = test: MTT cell viability of tk-PPREx3-Luc-transfected astrocytes; type: cell-based; details: higher concentrations, 4 h
CREB promoter = test: ChIP analyses of the CREB promoter; type: cell-based; details: ChIP followed by real-time PCR
Y314D-Ppara = target: T1, Y314D-Ppara (Mus musculus, UniProt P23204, Y314D); type: cell-based; details: Ppara-null astrocytes transduced with lenti-Y314D-Ppara, 4 h
T1 sequence (P23204 1-468 Y314D): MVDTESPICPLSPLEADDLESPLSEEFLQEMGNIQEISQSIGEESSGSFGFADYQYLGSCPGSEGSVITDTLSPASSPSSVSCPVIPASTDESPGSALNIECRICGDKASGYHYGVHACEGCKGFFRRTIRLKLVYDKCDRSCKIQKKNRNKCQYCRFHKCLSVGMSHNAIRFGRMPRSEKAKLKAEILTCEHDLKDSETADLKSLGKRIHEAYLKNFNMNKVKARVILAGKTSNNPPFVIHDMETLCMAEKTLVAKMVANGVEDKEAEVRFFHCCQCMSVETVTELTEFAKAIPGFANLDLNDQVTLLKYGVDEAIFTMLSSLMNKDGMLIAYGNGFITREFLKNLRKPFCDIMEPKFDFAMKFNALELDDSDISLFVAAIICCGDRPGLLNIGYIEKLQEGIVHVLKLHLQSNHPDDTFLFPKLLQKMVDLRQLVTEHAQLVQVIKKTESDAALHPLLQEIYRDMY

PPARβ-LBD = target: T2, PPARβ-LBD (Homo sapiens, UniProt Q03181); test: GC-MS of hippocampal nuclear extracts after pull-down with GST-PPARβ-LBD; type: binding; details: mouse hippocampal nuclear extracts
T2 sequence (Q03181 211-439 limits assumed): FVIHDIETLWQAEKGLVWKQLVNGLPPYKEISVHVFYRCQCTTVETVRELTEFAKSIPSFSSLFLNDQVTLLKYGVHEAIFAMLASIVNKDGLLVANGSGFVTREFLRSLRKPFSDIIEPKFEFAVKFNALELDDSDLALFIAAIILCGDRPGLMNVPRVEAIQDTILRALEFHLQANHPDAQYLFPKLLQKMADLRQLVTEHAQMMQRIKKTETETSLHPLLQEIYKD

Y314D/Y464D-Ppara = target: T3, Y314D/Y464D-Ppara (Mus musculus, UniProt P23204, Y314D/Y464D); type: cell-based; details: Ppara-null astrocytes transduced with lenti-Y314D/Y464D-Ppara, 4 h
T3 sequence (P23204 1-468 Y314D/Y464D): T1 sequence (P23204 1-468 Y314D) with Y464D

PPRE luciferase activity = test: PPRE-luciferase assay in Pparb-null astrocytes; type: cell-based, mouse; details: for inhibition by GW9662 of ligand-mediated increase in PPRE-luciferase activity: Pparb-null astrocytes pre-treated with PPARγ-antagonist GW9662; for PPRE luciferase activity: Pparb-null astrocytes, 4 h
How it was run: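 Astrocytes were taken from mixed glial cultures of 7-day-old Pparb-null mouse pups and pretreated with the PPARγ antagonist GW9662. At 60–70% confluence they were transfected with tk-PPREx3-Luc reporter. After 24 h they were treated with graded concentrations of test compound for 4 h, then luciferase activity was read.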

[2] = system: Ppara-null hippocampal neurons; test: AMPA-driven calcium influx in transduced Ppara-null hippocampal neurons; type: cell-based, mouse; details: 50 μM N20C present
How it was run: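 Primary hippocampal neurons came from pooled E18 Ppara-null fetal mice. Tissue was trypsinised 5 min at 37°C and plated on poly-D-lysine in neurobasal medium. AraC (10 μM) was added next day, and cells differentiated for 9–10 days. Neurons were lentivirally transduced with the indicated Ppara construct, then given the test compound. 50 μM N20C blocked NMDA-receptor calcium flow during AMPA stimulation. Mean of three independent experiments.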

PPRE-luciferase activity = type: cell-based, mouse
Y464D-PPARα = target: T4, Y464D-PPARα (Mus musculus, UniProt P23204, Y464D); test: Thermal shift assay of Y464D-PPARα with ligands; type: binding
T4 sequence (P23204 1-468 Y464D): T1 sequence (P23204 1-468 Y314D) with D314Y, Y464D
How it was run: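 Differential scanning fluorimetry used purified Y464D-PPARα protein (0.5–1 μg per reaction) in kit thermal shift buffer with dye, with or without test compound. The real-time cycler ran 25°C for 2 min, then 70 cycles of 27°C 15 s/26°C 1 min with 1°C auto-increment. Signal was read on the ROX filter, and melting temperature (Tm) was derived.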

[3] = lenti-Y314D/Y464D-Ppara-transduced
[4] = Ppara-null hippocampal neurons transduced with lenti-Y314D/Y464D-Ppara
[5] = Ppara-null hippocampal neurons transduced with lenti-Y464D-Ppara

SMILES | density of dendritic spines [1] | cytotoxicity (MTT) (primary mouse astrocytes) | recruitment of PPARα and PGC1α to the CREB promoter (CREB promoter) | PPRE-luciferase activity (Y314D-Ppara) | GC-MS peak after pull-down with PPARβ-LBD (PPARβ-LBD) | PPRE-luciferase activity (Y314D/Y464D-Ppara) | inhibition by GW9662 of ligand-mediated increase in PPRE-luciferase activity (PPRE luciferase activity) | PPRE luciferase activity (PPRE luciferase activity) | AMPA-mediated calcium influx ([2]; lenti-FL-Ppara-transduced) | AMPA-mediated calcium influx ([2]; lenti-Y314D-Ppara-transduced) | AMPA-mediated calcium influx [2, 3] | AMPA-mediated calcium influx ([2]; lenti-Y464D-Ppara-transduced) | PPRE-luciferase activity (PPRE-luciferase activity; [4]) | PPRE-luciferase activity (PPRE-luciferase activity; [5]) | effect on Tm (Y464D-PPARα)
CCCCCCCCCCCCCCCC(N)=O [HEX, hexadecanamide] | stimulated the density of spines only when Ppara-null neurons were transduced with lenti-FL-Ppara, but not lenti-Y464D-Ppara | significant level of cytotoxicity | stimulated the recruitment of PPARα and its coactivator PGC1α to the CREB promoter | partial induction of PPRE-luciferase activity | did not exhibit any peak | unable to stimulate PPRE-luciferase activity | remained unable to inhibit | markedly increased PPRE luciferase activity | stimulated AMPA-mediated calcium influx | only able to partially restore | remained unable to increase AMPA mediated calcium influx | remained unable to increase AMPA mediated calcium influx | completely abrogated the PPRE-luciferase activity | completely abrogated the PPRE-luciferase activity | did not alter the Tm
CCCCCCCCC=CCCCCCCCC(N)=O [OCT, 9-octadecenamide] | stimulated the density of spines only when Ppara-null neurons were transduced with lenti-FL-Ppara, but not lenti-Y464D-Ppara | significant level of cytotoxicity | stimulated the recruitment of PPARα and its coactivator PGC1α to the CREB promoter | partial induction of PPRE-luciferase activity | did not exhibit any peak | unable to stimulate PPRE-luciferase activity | remained unable to inhibit | markedly increased PPRE luciferase activity | stimulated AMPA-mediated calcium influx | only able to partially restore | remained unable to increase AMPA mediated calcium influx | remained unable to increase AMPA mediated calcium influx | completely abrogated the PPRE-luciferase activity | completely abrogated the PPRE-luciferase activity | did not alter the Tm
